Screening results deposited in PubChem by Broad Institute.
Env fusion inh: inhibitors of HIV-1 Env-driven cell-cell fusion, primary screen, HeLa-JRFL effector, CEM21 target cells, luciferase; inhibition, % at 12.3 µM; 360,000 tested, 1.1% active; AID 651610, 2012;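 active = mean replicate inhibition score of at least 50 and every replicate individually at or above 50; inconclusive = only one of the two criteria met; inactive = mean below 50 and not all replicates reaching 50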
FGF22 binding-1: binders of human FGF22 protein, primary screen, FGF22 synaptogenesis inhibitor project, biophysical, thermal shift, single point; 340,000 tested, 1.5% active; Fibroblast growth factor 22 (Homo sapiens), Q9HCT0; activity (Tm shift, normalised), % at 9.99 µM; AID 651658, 2012; recombinant FGF22 thermal shift, SYPRO orange fluorescence; percent of sucrose octasulfate shift, DMSO zero;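 active = mean Tm shift, scaled 0 neutral to 100 positive control, at about 1.3% or above, every replicate too, limit read from the data; inconclusive = no clear call, values can overlap the other calls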
Target sequence (Q9HCT0 whole entry, looked up): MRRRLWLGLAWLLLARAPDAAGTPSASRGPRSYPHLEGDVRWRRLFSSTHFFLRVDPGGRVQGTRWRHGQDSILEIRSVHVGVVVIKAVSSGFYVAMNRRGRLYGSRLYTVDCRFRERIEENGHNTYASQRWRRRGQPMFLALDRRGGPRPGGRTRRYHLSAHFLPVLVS
PGC1a acetyl inh: inhibitors of PGC1a acetylation signal, primary screen, cell-based, U2OS, AlphaScreen, inhibitor mode; AlphaScreen anti-acetyl-lysine; with virally co-expressed GCN5 acetyltransferase; inhibition, % at 15.6 µM; 350,000 tested, 0.17% active;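 active = every replicate shows inhibition of at least 40%; inconclusive = mean inhibition at least 40% but some replicate below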
rRNA inh HTS: reduced GFP signal of wild-type E. coli, primary screen, bacterial rRNA inhibitor project, GFP/RFP fluorescence, OD600, single point; GFP signal change (wild-type ribosome), % (concentration not given with the values); 350,000 tested, 1.6% active; E. coli WT GFP vs humanized-ribosome RFP mutants, 24 h; hits give low values; DMSO median 0, no signal -100; AID 720706, 2013;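 active = significant combined selectivity score with lowered wild-type GFP, culture density cut under 30%, mutant RFP and density less affected; inactive = any of these conditions unmet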
Cneo AK release: Cryptococcus neoformans cell lysis inducers, primary screen, AK release luminescence, single concentration; C. neoformans lysis, adenylate kinase release luminescence, 4 h; normalised: neutral wells 0, clomiphene wells 100; lysis activity, % at 15 µM; 360,000 tested, 0.2% active;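 active = mean lysis activity across replicates of at least 80%, whatever share of replicates individually reach that level; inactive = mean lysis activity below 80%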
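Material – log-phase Cryptococcus neoformans yeast cells · Input – 5 × 10^6 yeast cells/mL · Medium – fresh YPD growth medium · Doses – single compound concentration per well · Timing – static 4 h at 37 °C with compound, 1 h detection · Detection – adenylate kinase release luminescence · Read-out – signal increase indicating cell lysis · Control set – Clomiphene as positive lysis control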
ERAP1 inh: human ERAP1 aminopeptidase inhibitors, primary screen, biochemical, single point, plate reader; Endoplasmic reticulum aminopeptidase 1 (Homo sapiens), Q9NZ08; recombinant ERAP1, Leu-AMC fluorescence, 60 min; inhibition, % at 10.7 µM; 340,000 tested, 0.15% active; AID 652197, 2013;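 active = mean replicate inhibition of at least 30%, or all replicates individually reaching that 30% level; inactive = mean below 30% and not every replicate reaching it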
FGF22 binding-2: binders of human FGF22 protein, dose response, FGF22 synaptogenesis inhibitor project, biophysical, thermal shift, cherry-pick retest | shares compounds with FGF22 binding-1 | recombinant FGF22 thermal shift, SYPRO orange fluorescence | thermal shift activity, °C (ΔTm) at 38 µM | 1,000 tested, 2% active | AID 720646, 2013;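 active = fitted rise in melting shift crosses a set limit at or below the top valid dose tested; inconclusive = flat fit at mid-level activity, or a poor quality fit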
FGF22 TSA: binders of human FGF22 protein, dose response, FGF22 synaptogenesis inhibitor project, biophysical, thermal shift, dry powder. shares compounds with FGF22 binding-1. Thermal shift assay, SYPRO orange, melting temperature shift. Tm shift (activity), % at 38 µM. 50 tested, under 10 active;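 active = compounds whose fitted dose curve of melting temperature shift rises past a set threshold within the tested doses; inconclusive = flat curve at moderate activity, or poor curve fit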
SYPRO no-protein: compound-only thermal shift signal without protein, dose response, artefact control for FGF22 binder project, biochemical, cherry-picked samples, RT-PCR instrument | shares compounds with FGF22 binding-1 | compound-only SYPRO orange thermal shift counter-screen, no protein | AC50, µM (top dose mostly 38 µM) | 1,000 tested, 2% active;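 active = rising signal whose fitted curve reaches the 0.54 level within the top valid dose, showing a melting point, actives reach about 13 µM in these data; inactive = the rest, including activity in the opposite direction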; also: value is where the raw curve crosses a fixed level and not half-maximal
Of the large screens only hits and unclear results are named; the others gave an inactive call (follow-up assays come after a bar, where shown). Most compounds without a hit are left out; they make up all but 3.5% or so of the library.

Cc1ccsc1C(=O)NNC(=O)c1ccc(NS(=O)(=O)c2cccs2)cc1	FGF22 binding-1 1.6 | FGF22 binding-2 inactive | SYPRO no-protein inactive
O=C(N/N=C/c1ccc(O)c(O)c1)N/N=C/c1ccc(O)c(O)c1	FGF22 binding-1 1.4 (no result: PGC1a acetyl inh) | FGF22 binding-2 inactive | SYPRO no-protein inactive
CCOC(=O)N1CCN(c2nc(SC)nc3sc4c(c23)CC(C)(C)OC4)CC1	none (no result: Env fusion inh, FGF22 binding-1, rRNA inh HTS, ERAP1 inh)
CN(NC1OC(=O)c2ccccc21)c1ncc(C(F)(F)F)cc1Cl (stereo unspecified)	FGF22 binding-1 28 | FGF22 binding-2 inactive | SYPRO no-protein inactive
CCOC(=O)c1sc2nc(C)cc(C)c2c1NC(=O)c1ccco1	none (no result: Env fusion inh, FGF22 binding-1, rRNA inh HTS, ERAP1 inh)
Cc1cc(Sc2nnc(N)s2)c2ccccc2n1	none (no result: Cneo AK release)
CCN1CCc2c(OCC(=O)N3CCc4ccccc43)cccc2C1=O	none (no result: PGC1a acetyl inh, Cneo AK release)
COc1ccc(CN2C(=O)N(c3ccc(OC)cc3)C(=O)C2CC(=O)Nc2ccccc2)cc1 (stereo unspecified)	FGF22 binding-1 1.4 (no result: PGC1a acetyl inh) | FGF22 binding-2 inactive | SYPRO no-protein inactive
CC(C)c1c(C(=O)N/N=C/c2c[nH]c3ccccc23)nnn1-c1nonc1N	FGF22 binding-1 2.3, rRNA inh HTS -18 | FGF22 TSA inactive | SYPRO no-protein inactive
CO[C@H]1CN(C)C(=O)c2cc(NC(=O)C3CCCC3)ccc2OC[C@H](C)N(CCC(F)(F)F)C[C@H]1C	none (no result: Env fusion inh, PGC1a acetyl inh)
Cc1ccc(NC(=O)c2ccc(=O)[nH]n2)cc1S(=O)(=O)Nc1ccccc1Cl	none (no result: rRNA inh HTS)
C[C@@H]1CCCCO[C@@H](CN(C)S(C)(=O)=O)[C@@H](C)CN([C@H](C)CO)C(=O)c2cc(NC(=O)Nc3cccc4ccccc34)ccc2O1	none
CCc1cccc2c(C(=O)COC(=O)/C=C/c3ccc(O)c(OC)c3)c[nH]c12	none (no result: FGF22 binding-1, rRNA inh HTS, ERAP1 inh)
O=C(N/N=C/c1c[nH]c2ccccc12)c1ccc(O)c(O)c1	FGF22 binding-1 2.4 (no result: PGC1a acetyl inh) | FGF22 binding-2 inactive | FGF22 TSA inactive | SYPRO no-protein inactive
CN(C)C(CN1C(=O)C2CC=CCC2C1=O)c1cn(C)c2ccccc12 (stereo unspecified)	none (no result: Env fusion inh, FGF22 binding-1, rRNA inh HTS, ERAP1 inh)
Cc1ccc2nc(-c3ccc(NC(=O)COCC(=O)O)cc3)sc2c1	FGF22 binding-1 23, rRNA inh HTS -35 (no result: ERAP1 inh) | FGF22 binding-2 inactive | SYPRO no-protein inactive
COCC(=O)Nc1ccc2c(c1)OC[C@@H](C)N(C)C[C@H](C)[C@@H](OC)CN(C)C2=O	FGF22 binding-1 31 (no result: Env fusion inh) | FGF22 binding-2 inactive | SYPRO no-protein inactive
CCN1C(=O)N[C@@H](c2ccc(Br)cc2)C(C(=O)OC)=C1C	none
O=C(Cc1n[nH]c(=O)[nH]c1=O)N/N=C/c1c(O)ccc2ccccc12	FGF22 binding-1 1.4 (no result: PGC1a acetyl inh, Cneo AK release) | SYPRO no-protein 10µM
CCOC(=O)[C@]12CCCC=C1N(Cc1ccccc1)C(=O)[C@H](CC(=O)NCC1CCCCC1)C2	FGF22 binding-1 2.2 (no result: PGC1a acetyl inh, Cneo AK release) | FGF22 binding-2 inactive | SYPRO no-protein inactive
Cc1ccc(C(=O)Nc2ccon2)cc1S(=O)(=O)N1CCCC1	none (no result: FGF22 binding-1, rRNA inh HTS, ERAP1 inh)
O=C(N/N=C/c1ccc(OCc2ccccc2)cc1)c1ccncc1	none (no result: rRNA inh HTS)
COc1ccc(Nc2nnc(-c3ccncc3)s2)cc1Cl	FGF22 binding-1 1.5 | FGF22 binding-2 inactive | SYPRO no-protein inactive
CC(=O)Oc1ccc(C(=O)Nc2ccccc2C(=O)N2CCCCC2)cc1	FGF22 binding-1 1.8 | FGF22 binding-2 inactive | SYPRO no-protein inactive
COc1cccc(NC(=O)N(C)C[C@H]2Oc3cc(-c4ccccc4F)ccc3S(=O)(=O)N([C@@H](C)CO)C[C@H]2C)c1	FGF22 binding-1 2.8 | FGF22 binding-2 inactive | SYPRO no-protein inactive
CCCNC(=O)COCc1cc(-c2ccc3c(c2)OCO3)on1	FGF22 binding-1 29 | FGF22 binding-2 inactive | SYPRO no-protein inactive
O=C(NC(Nc1nc2ccc([N+](=O)[O-])cc2s1)(C(F)(F)F)C(F)(F)F)c1ccccc1Cl	none (no result: PGC1a acetyl inh, Cneo AK release)
C[C@@H]1CN([C@H](C)CO)C(=O)c2c(c3ccccc3n2C)-c2ccccc2CO[C@H]1CN(C)C(=O)Cc1ccccc1	none
CC(Sc1nnc2ccccn12)C(=O)Nc1ccc(Cl)cn1 (stereo unspecified)	none (no result: Env fusion inh, FGF22 binding-1, rRNA inh HTS, ERAP1 inh)
Cc1cc2c(cc1C)NC(=O)CC(C(F)(F)C(F)(F)C(F)(F)F)=N2	none (no result: FGF22 binding-1, rRNA inh HTS, ERAP1 inh)
COCC(=O)N1[C@@H](C#N)[C@H](c2ccc(C#Cc3ccccc3F)cc2)[C@@H]1CO	none
CC(C)C#Cc1cnc2c(c1)C(=O)N([C@@H](C)CO)C[C@H](C)[C@H](CN(C)C(=O)c1cnccn1)O2	FGF22 binding-1 1.3 | FGF22 binding-2 inactive | SYPRO no-protein inactive
CCOC(=O)N1CCC(NCCNC(=O)c2ccc(Cl)cc2)CC1	none (no result: FGF22 binding-1, rRNA inh HTS, ERAP1 inh)
O=C(O)Cn1cc(/C=N/NC(=O)c2cc3cc(Br)ccc3o2)c2ccccc21	FGF22 binding-1 1.4 (no result: Cneo AK release) | FGF22 binding-2 inactive | SYPRO no-protein inactive
Cc1cc(=O)n2nc(N3CCCC3C(=O)Nc3ccccc3C)sc2n1 (stereo unspecified)	none (no result: Env fusion inh)
COc1ccc2nc(NC(=O)CCc3cc(OC)c(OC)c(OC)c3)sc2c1	FGF22 binding-1 1.9 (no result: PGC1a acetyl inh, Cneo AK release) | FGF22 binding-2 inactive | SYPRO no-protein inactive
